Assay results published in ChEMBL document CHEMBL1138767, “Macrocyclic inhibitors for peptide deformylase: a structure-activity relationship study of the ring size” (J Med Chem, 2004).
Values after ≈ are worked out from the molar mass of the structure shown.

Key:
[1] = target: T1, Interstitial collagenase (Homo sapiens) (UniProt P03956); experiment: Inhibition of MMP-1 (matrix metalloprotease) at 10 uM
T1 sequence (whole entry): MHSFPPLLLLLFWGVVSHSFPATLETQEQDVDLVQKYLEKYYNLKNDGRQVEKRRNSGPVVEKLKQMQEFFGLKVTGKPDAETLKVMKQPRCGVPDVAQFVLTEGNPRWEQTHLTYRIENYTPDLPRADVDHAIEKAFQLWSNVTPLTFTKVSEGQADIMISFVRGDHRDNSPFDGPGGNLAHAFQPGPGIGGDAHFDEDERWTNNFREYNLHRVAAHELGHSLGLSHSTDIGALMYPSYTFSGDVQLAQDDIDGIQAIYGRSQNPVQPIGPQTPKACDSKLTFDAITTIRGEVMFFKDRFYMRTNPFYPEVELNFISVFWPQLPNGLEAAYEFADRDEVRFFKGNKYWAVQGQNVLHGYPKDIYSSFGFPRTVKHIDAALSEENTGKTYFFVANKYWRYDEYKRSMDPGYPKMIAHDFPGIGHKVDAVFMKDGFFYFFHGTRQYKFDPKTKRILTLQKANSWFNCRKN
Summary of the method: (§1)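 Human MMP-1, -2, -3 or -9 (0.10 µg, added last to start the reaction) in 100 mM Tris, 100 mM NaCl, 10 mM CaCl2, 0.04% Brij-35. Contained 15 µM fluorogenic peptide substrate (Mca-P-K-G-Dpa-A-R-NH2 for MMP-1/-2) and inhibitor at 0, 1 or 10 µM. Remaining activity monitored continuously by fluorescence, excitation 320 nm, emission 405 nm.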

[2] = target: T1, Interstitial collagenase (Homo sapiens); experiment: Inhibition of MMP-1 (matrix metalloprotease) at 1 uM; summary of the method: as §1
[3] = target: Matrix metalloproteinase-9 (Homo sapiens) (UniProt P14780); experiment: Inhibition of MMP-9 (matrix metalloprotease) at 1 uM; summary of the method: as §1
Chain of Matrix metalloproteinase-9 (Homo sapiens) (P14780 whole entry): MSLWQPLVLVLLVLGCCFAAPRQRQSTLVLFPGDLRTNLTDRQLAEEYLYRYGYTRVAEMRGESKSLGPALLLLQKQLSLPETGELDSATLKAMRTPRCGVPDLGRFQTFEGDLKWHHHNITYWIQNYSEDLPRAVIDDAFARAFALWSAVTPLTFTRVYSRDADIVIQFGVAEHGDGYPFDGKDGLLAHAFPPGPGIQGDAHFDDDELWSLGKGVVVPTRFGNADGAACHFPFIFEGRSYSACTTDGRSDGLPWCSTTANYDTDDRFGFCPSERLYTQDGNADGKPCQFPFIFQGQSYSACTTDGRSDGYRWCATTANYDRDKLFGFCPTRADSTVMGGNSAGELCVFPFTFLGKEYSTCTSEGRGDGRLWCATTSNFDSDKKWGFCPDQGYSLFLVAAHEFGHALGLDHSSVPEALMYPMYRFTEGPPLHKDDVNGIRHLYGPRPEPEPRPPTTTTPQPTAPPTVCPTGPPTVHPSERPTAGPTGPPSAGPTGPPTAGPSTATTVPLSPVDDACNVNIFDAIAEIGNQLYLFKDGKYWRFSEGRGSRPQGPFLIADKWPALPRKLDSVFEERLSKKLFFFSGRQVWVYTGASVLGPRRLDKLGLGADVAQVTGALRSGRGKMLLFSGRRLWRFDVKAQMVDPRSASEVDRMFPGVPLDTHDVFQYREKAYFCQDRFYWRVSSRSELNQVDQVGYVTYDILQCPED

[4] = target: T2, Peptide deformylase (Escherichia coli) (UniProt Q9JN24); experiment: Inhibition constant against Escherichia coli Peptide deformylase (PDF)
T2 sequence (whole entry): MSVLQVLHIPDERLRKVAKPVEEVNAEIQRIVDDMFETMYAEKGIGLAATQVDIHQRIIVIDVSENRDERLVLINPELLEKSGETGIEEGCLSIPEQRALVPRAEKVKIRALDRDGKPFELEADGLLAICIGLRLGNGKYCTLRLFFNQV

Peptide deformylase [5] = target: T3, Peptide deformylase (Escherichia coli, UniProt Q9JN24); experiment: Inhibitory effect against Escherichia coli peptide deformylase (PDF) by DPPI assay
T3 sequence (Q9JN24 whole entry): T2 sequence (whole entry)
Summary of the method: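 E. coli PDF (Co(II) cofactor) assayed continuously at room temperature in 50 mM Hepes, 10 mM NaCl, 5 mM DTT, pH 7.0. Read at 360 nm, initial rates from <30 s, no-PDF background subtracted. K_I from Michaelis–Menten fit.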

Peptide deformylase [6] = target: T3, Peptide deformylase; experiment: Inhibitory effect against Escherichia coli peptide deformylase (PDF) by AAP assay
Summary of the method: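 E. coli PDF (Co(II) cofactor) 8 nM preincubated with 0–300 nM inhibitor 2 h on ice in 50 mM Hepes pH 7.0, 150 mM NaCl, 100 μM BSA. Reaction started at room temperature with 80 μM f-ML-pNA for 10 min, heat-quenched at 95 °C, then coupled with AAP. A405 measured, no-PDF background subtracted, conversion <20%. K_I* from Michaelis–Menten fit.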

[7] = target: T2, Peptide deformylase (Escherichia coli); experiment: The inhibition constant was measured against Escherichia coli PDF (Peptide deformylase) by diluting a preformed EI* complex into a assay buffer containing f-Met-Lys-AMC and DPPI
Summary of the method: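 E. coli PDF (Co(II) form) at 40–160 nM and inhibitor at 80–200 nM, preincubated 2 h on ice in 50 mM Hepes pH 7.0, 10 mM NaCl, 5 mM DTT with 100 µM BSA. Then diluted 10-fold into the same buffer with 270 µM f-Met-Lys-AMC and 0.1 U DPPI. Recovery of activity followed continuously at 360 nm; k6 taken from progress curves.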

[8] = target: Stromelysin-1 (Homo sapiens) (UniProt P08254); experiment: Inhibition of MMP-3 (matrix metalloprotease) at 1 uM; summary of the method: as §1
Chain of Stromelysin-1 (Homo sapiens) (P08254 100-477 limits assumed): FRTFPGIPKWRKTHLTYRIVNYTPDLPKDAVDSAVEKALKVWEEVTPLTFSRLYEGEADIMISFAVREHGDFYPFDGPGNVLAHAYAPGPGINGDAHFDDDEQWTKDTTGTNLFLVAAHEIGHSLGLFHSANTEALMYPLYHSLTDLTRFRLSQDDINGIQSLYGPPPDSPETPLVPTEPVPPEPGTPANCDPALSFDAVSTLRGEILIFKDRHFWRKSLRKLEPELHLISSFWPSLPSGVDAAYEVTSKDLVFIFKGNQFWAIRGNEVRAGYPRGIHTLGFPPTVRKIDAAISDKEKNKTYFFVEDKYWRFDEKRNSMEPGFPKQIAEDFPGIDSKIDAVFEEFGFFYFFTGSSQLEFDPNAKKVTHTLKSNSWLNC

[9] = target: Matrix metalloproteinase-9 (Homo sapiens) (UniProt P14780); experiment: Inhibition of MMP-9 (matrix metalloprotease) at 10 uM; summary of the method: as §1
[10] = target: 72 kDa type IV collagenase (Homo sapiens) (UniProt P08253); experiment: Inhibition of MMP-2 (matrix metalloprotease) at 10 uM; summary of the method: as §1
Chain of 72 kDa type IV collagenase (Homo sapiens) (P08253 110-660 limits assumed): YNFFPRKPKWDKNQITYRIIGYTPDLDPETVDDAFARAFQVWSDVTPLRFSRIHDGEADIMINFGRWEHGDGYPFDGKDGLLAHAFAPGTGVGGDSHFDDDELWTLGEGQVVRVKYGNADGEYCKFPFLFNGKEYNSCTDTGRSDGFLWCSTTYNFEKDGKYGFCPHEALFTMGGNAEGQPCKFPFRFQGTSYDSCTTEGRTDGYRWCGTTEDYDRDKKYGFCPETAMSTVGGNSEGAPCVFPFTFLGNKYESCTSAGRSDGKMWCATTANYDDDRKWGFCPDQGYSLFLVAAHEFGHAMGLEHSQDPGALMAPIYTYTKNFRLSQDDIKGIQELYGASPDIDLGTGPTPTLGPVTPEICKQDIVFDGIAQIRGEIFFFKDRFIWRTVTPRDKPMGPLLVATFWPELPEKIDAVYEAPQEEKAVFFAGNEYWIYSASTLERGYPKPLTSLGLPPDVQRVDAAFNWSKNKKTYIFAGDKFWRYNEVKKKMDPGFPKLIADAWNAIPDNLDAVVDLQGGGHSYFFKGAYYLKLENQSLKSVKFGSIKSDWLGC

Bacillus subtilis = experiment: The compound was tested in vitro for antibacterial activity against Bacillus subtilis
[11] = target: 72 kDa type IV collagenase (Homo sapiens) (UniProt P08253); experiment: Inhibition of MMP-2 (matrix metalloprotease) at 1 uM; summary of the method: as §1
Escherichia coli = experiment: The compound was tested in vitro for antibacterial activity against Escherichia coli; assay type: functional
Summary of the method: (§2)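 Broth microdilution per NCCLS M7-A5 in cation-adjusted Mueller–Hinton broth; 5% lysed horse blood added for streptococci, Haemophilus Test Medium for Haemophilus. Inoculum ~5 × 10^5 CFU/mL from 16–20 h plate cultures. Twofold dilutions, final 0.03–32 µg/mL. Incubated 16–20 h at 35–37 °C (Haemophilus and Streptococcus: 24 h, 5% CO2). MIC is the lowest concentration with no visible growth, read visually.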

[12] = target: Stromelysin-1 (Homo sapiens) (UniProt P08254); experiment: Inhibition of MMP-3 (matrix metalloprotease) at 10 uM; summary of the method: as §1
Staphylococcus aureus = experiment: The compound was tested in vitro for antibacterial activity against Staphylococcus aureus (ATCC 29213); assay type: functional; summary of the method: as §2
Haemophilus influenzae = experiment: The compound was tested in vitro for antibacterial activity against Haemophilus influenzae (ATCC 31517); assay type: functional; summary of the method: as §2
Moraxella catarrhalis = experiment: The compound was tested in vitro for antibacterial activity against Moraxella catarrhalis (ATCC 37054); assay type: functional; summary of the method: as §2
Streptococcus pneumoniae [13] = experiment: The compound was tested in vitro for antibacterial activity against Streptococcus pneumoniae (ATCC 49619); assay type: functional; summary of the method: as §2
Enterococcus faecalis = experiment: The compound was tested in vitro for antibacterial activity against Enterococcus faecalis(ATCC 29212); assay type: functional; summary of the method: as §2
Streptococcus pneumoniae [14] = experiment: The compound was tested in vitro for antibacterial activity against Streptococcus pneumoniae (ATCC 6303); assay type: functional; summary of the method: as §2
Streptococcus pneumoniae [15] = experiment: The compound was tested in vitro for antibacterial activity against Streptococcus pneumoniae (ATCC 6301); assay type: functional; summary of the method: as §2

| SMILES | inhibition [1] [%] | inhibition [2] [%] | inhibition [3] [%] | K5 [4] | Ki (Peptide deformylase [5]) [nM] | Ki (Peptide deformylase [6]; read-out: Ki) [nM] | K6 [7] | inhibition [8] [%] | inhibition [9] [%] | inhibition [10] [%] | MIC90 (Bacillus subtilis) [µg/mL] | inhibition [11] [%] | MIC90 (Escherichia coli) [µg/mL] | inhibition [12] [%] | further results |
| --- | --- | --- | --- | --- | --- | --- | --- | --- | --- | --- | --- | --- | --- | --- | --- |
| CC(C)(C)[C@@H]1NC(=O)[C@@H](CN(O)C=O)CCCCCCCCNC1=O | 1 | 0 | 8 | 0.02 min⁻¹ | 63 | 13.7 | 0.0061 min⁻¹ | 3 | 11 | 15 | 1.4 (≈ 3.94 µM) | 10 | > 24 | 20 |  |
| CC(C)(C)[C@@H]1NC(=O)[C@@H](CN(O)C=O)CCCCCCCCCCCCCCNC1=O | 8 | 7 | 4 | 1 min⁻¹ |  | 25 | 0.01 min⁻¹ | 3 | 6 | 0 | ~16 (≈ 36.4 µM) | 0 | > 24 | 4 | MIC90 (Staphylococcus aureus): > 32 µg/mL; MIC90 (Haemophilus influenzae): > 32 µg/mL; MIC90 (Moraxella catarrhalis): < 0.03 µg/mL; MIC90 (Streptococcus pneumoniae [13]): 8 µg/mL (≈ 18.2 µM); MIC90 (Enterococcus faecalis): > 32 µg/mL; MIC90 (Streptococcus pneumoniae [14]): 4 µg/mL (≈ 9.1 µM); MIC90 (Streptococcus pneumoniae [15]): 8 µg/mL (≈ 18.2 µM) |
| CCCC[C@H](CN(O)C=O)C(=O)N[C@@H](CCCCN)C(=O)Nc1ccccc1 | 97 | 50 | 54 | No Slow-Binding Behaviour | 23 |  | No Slow-Binding Behaviour | 68 | 89 | 55 |  | 34 |  | 73 | Ki (Peptide deformylase [6]): No Slow-Binding Behaviour |
| CC(=O)NCCCC[C@@H]1NC(=O)[C@@H](CN(O)C=O)CCCCCCCCCNC1=O | 13 | 3 | 8 | 0.28 min⁻¹ | 710 | 12 | 0.0048 min⁻¹ | 0 | 8 | 20 |  | 17 |  | 8 |  |
| NCCCC[C@@H]1NC(=O)[C@@H](CN(O)C=O)CCCCCCCCCNC1=O |  |  |  | 0.12 min⁻¹ | 92 | 3 | 0.0042 min⁻¹ |  |  |  | ~8 (≈ 20.8 µM) |  | 4 (≈ 10.4 µM) |  |  |
| CC(C)(C)[C@@H]1NC(=O)[C@@H](CN(O)C=O)CCCCCCCCCCNC1=O |  |  |  | 1.6 min⁻¹ | 96 | 0.23 | 0.0037 min⁻¹ |  |  |  | 0.2 (≈ 0.521 µM) |  | > 12 |  |  |
| CCCCCCNC(=O)[C@H](CCCCN)NC(=O)[C@H](CCCCC)CN(O)C=O | 100 | 50 | 61 | No Slow-Binding Behaviour |  |  | No Slow-Binding Behaviour | 81 | 94 | 98 |  | 73 |  | 99 | Ki (Peptide deformylase [6]): No Slow-Binding Behaviour |
| NCCCC[C@@H]1NC(=O)[C@@H](CN(O)C=O)CCCCCCCCCCCCCCNC1=O | 7 | 1 | 4 | 0.11 min⁻¹ |  | 36 | 0.018 min⁻¹ | 0 | 5 | 15 | > 32 | 6 | > 32 | 6 | MIC90 (Staphylococcus aureus): 32 µg/mL (≈ 70.4 µM); MIC90 (Haemophilus influenzae): 32 µg/mL (≈ 70.4 µM); MIC90 (Moraxella catarrhalis): 1 µg/mL (≈ 2.2 µM); MIC90 (Streptococcus pneumoniae [13]): > 32 µg/mL; MIC90 (Enterococcus faecalis): 32 µg/mL (≈ 70.4 µM); MIC90 (Streptococcus pneumoniae [14]): > 32 µg/mL; MIC90 (Streptococcus pneumoniae [15]): > 32 µg/mL |
| CC(C)(C)[C@@H]1NC(=O)[C@@H](CN(O)C=O)CCCCCCCCCCCNC1=O |  |  |  | 0.5 min⁻¹ | 77 | 0.22 | 0.0015 min⁻¹ |  |  |  | 0.08 (≈ 0.201 µM) |  | > 24 |  |  |
| CCCC[C@H](CN(O)C=O)C(=O)N[C@H](C(=O)N(C)C)C(C)(C)C |  |  |  | No Slow-Binding Behaviour | 11 |  | No Slow-Binding Behaviour |  |  |  |  |  |  |  | Ki (Peptide deformylase [6]): No Slow-Binding Behaviour |
| CC(C)(C)[C@@H]1NC(=O)[C@@H](CN(O)C=O)CCCCCCCCCNC1=O | 14 | 7 | 5 | 1.2 min⁻¹ | 109 | 0.33 | 0.0038 min⁻¹ | 3 | 9 | 8 | 0.7 (≈ 1.89 µM) | 4 |  | 9 | MIC90 (Staphylococcus aureus): 16 µg/mL (≈ 43.3 µM); MIC90 (Haemophilus influenzae): 0.5 µg/mL (≈ 1.35 µM); MIC90 (Moraxella catarrhalis): 0.62 µg/mL (≈ 1.68 µM); MIC90 (Streptococcus pneumoniae [13]): 4 µg/mL (≈ 10.8 µM); MIC90 (Enterococcus faecalis): > 32 µg/mL; MIC90 (Streptococcus pneumoniae [14]): 2 µg/mL (≈ 5.41 µM); MIC90 (Streptococcus pneumoniae [15]): 4 µg/mL (≈ 10.8 µM) |
